From ChEMBL document CHEMBL4130539, “Novel ureidopropanamide based N-formyl peptide receptor 2 (FPR2) agonists with potential application for central nervous system disorders characterized by neuroinflammation” (Eur J Med Chem, 2017)
Active and inactive are the calls of the source. The calls are words filed in the database; no cut-off is given here.

Key:
[1] = Intrinsic clearance in rat liver microsomes at 10 uM preincubated for 10 mins followed by NADPH addition by liquid chromatographic method; type: ADME, microsome
Microglia [2] = test: Anti-inflammatory activity in Sprague-Dawley rat primary microglia cells assessed as inhibition of LPS-induced IL-1beta level up to 10 uM pretreated for 1 hr followed by LPS stimulation for 24 hrs in presence of FPR2 antagonist WRW4 by ELISA; type: functional, cell-based
Summary of the method: (§1)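 Primary microglia from cortices of 1–2-day-old Sprague-Dawley rats, shaken off mixed cultures at day 9 in vitro, >95% Iba-1/CD11b-positive, used 2 days after plating. Agonist added 1 h before LPS (E. coli 0111:B4, 100 ng/ml) for 24 h; WRW4 given 30 min before agonist where stated. Medium NO by Griess reaction (540 nm); TNF-α and IL-1β by ELISA. Data as % of vehicle-treated control.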

Microglia [3] = test: Proinflammatory activity in Sprague-Dawley rat primary microglia cells assessed as induction of TNFalpha level up to 10 uM after 24 hrs in presence of FPR2 antagonist WRW4 by ELISA; type: cell-based
Summary of the method: (§2)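 Rat primary cortical microglia (Sprague-Dawley pups, 1–2 days old, >95% Iba-1/CD11b-positive) given agonist without LPS for 24 h; WRW4 added 30 min before agonist where indicated. Supernatant NO measured with Griess reagent (540 nm, 10 min room temperature); TNF-α and IL-1β by ELISA. Values normalized to vehicle-treated cells (100%).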

Microglia [4] = test: Anti-inflammatory activity in Sprague-Dawley rat primary microglia cells assessed as inhibition of LPS-induced TNFalpha level up to 10 uM pretreated for 1 hr followed by LPS stimulation for 24 hrs in presence of FPR2 antagonist WRW4 by ELISA; type: functional, cell-based; summary of the method: as §1
Microglia [5] = test: Cytotoxicity against Sprague-Dawley rat primary microglia cells assessed as cell death at 50 uM after 24 hrs by LDH assay; type: cell-based
Microglia [6] = test: Cytoprotection against LPS-induced cell death in Sprague-Dawley rat primary microglia cells at 1 to 5 uM pretreated for 1 hr followed by LPS stimulation for 24 hrs by LDH assay; type: functional, cell-based
Microglia [7] = test: Anti-inflammatory activity in Sprague-Dawley rat primary microglia cells assessed as inhibition of LPS-induced NO level at 5 to 10 uM pretreated for 1 hr followed by LPS stimulation for 24 hrs by Griess reagent based assay; type: functional, cell-based; summary of the method: as §1
[8] = molecular target: T1, N-formyl peptide receptor 2 (Homo sapiens, UniProt P25090); test: Agonist activity at FPR2 in human neutrophils assessed as induction of calcium mobilization measured every 5 secs for 240 secs by Fluo-4-AM dye based fluorometric method; type: functional; conditions: read-out: EC50
T1 sequence (P25090 whole entry): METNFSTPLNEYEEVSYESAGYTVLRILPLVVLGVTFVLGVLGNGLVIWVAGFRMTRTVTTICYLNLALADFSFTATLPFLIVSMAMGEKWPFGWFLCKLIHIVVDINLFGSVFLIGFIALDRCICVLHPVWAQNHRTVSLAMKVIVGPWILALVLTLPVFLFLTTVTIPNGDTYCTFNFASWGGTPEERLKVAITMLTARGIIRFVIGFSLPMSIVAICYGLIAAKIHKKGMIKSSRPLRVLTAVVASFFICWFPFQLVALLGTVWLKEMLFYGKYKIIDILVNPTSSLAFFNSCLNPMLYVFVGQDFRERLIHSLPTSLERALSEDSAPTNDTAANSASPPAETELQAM

Microglia [9] = test: Cytotoxicity against Sprague-Dawley rat primary microglia cells assessed as cell death at 0.5 to 10 uM after 24 hrs by LDH assay; type: cell-based
Microglia [10] = test: Proinflammatory activity in Sprague-Dawley rat primary microglia cells assessed as induction of IL-1beta level up to 10 uM after 24 hrs by ELISA; type: cell-based; summary of the method: as §2
[11] = Half life in rat liver microsomes at 10 uM preincubated for 10 mins followed by NADPH addition by liquid chromatographic method; type: ADME, microsome
Microglia [12] = test: Cytoprotection against LPS-induced cell death in Sprague-Dawley rat primary microglia cells at 0.5 to 50 uM pretreated for 1 hr followed by LPS stimulation for 24 hrs by MTT assay; type: functional, cell-based
Microglia [13] = test: Proinflammatory activity in Sprague-Dawley rat primary microglia cells assessed as induction of NO level up to 10 uM after 24 hrs in presence of FPR2 antagonist WRW4 by Griess reagent based assay; type: cell-based; summary of the method: as §2
[14] = molecular target: T2, N-formyl peptide receptor 2 (Homo sapiens) (UniProt P25090); test: Agonist activity at FPR2 in human neutrophils assessed as induction of calcium mobilization measured every 5 secs for 240 secs by Fluo-4-AM dye based fluorometric method relative to fMLF
T2 sequence (whole entry): T1 sequence (P25090 whole entry)

Microglia [15] = test: Anti-inflammatory activity in Sprague-Dawley rat primary microglia cells assessed as inhibition of LPS-induced TNFalpha level up to 10 uM pretreated for 1 hr followed by LPS stimulation for 24 hrs by ELISA; type: functional, cell-based; summary of the method: as §1
Microglia [16] = test: Cytotoxicity against Sprague-Dawley rat primary microglia cells assessed as reduction in cell viability at 50 uM after 24 hrs by MTT assay; type: cell-based
Microglia [17] = test: Cytotoxicity against Sprague-Dawley rat primary microglia cells assessed as reduction in cell viability at 0.5 to 10 uM after 24 hrs by MTT assay; type: cell-based
Microglia [18] = test: Proinflammatory activity in Sprague-Dawley rat primary microglia cells assessed as induction of TNFalpha level up to 10 uM after 24 hrs by ELISA; type: cell-based; summary of the method: as §2
[19] = Efflux ratio of apparent permeability in hCMEC/D3 cells at 5 to 10 uM after 2 hrs by UV-spectroscopic method; type: ADME, cell-based; conditions: human, hcmec/d3, 2 h
[20] = molecular target: T1, N-formyl peptide receptor 2; test: Agonist activity at human FPR2 expressed in human HL60 cells assessed as induction of calcium mobilization measured every 5 secs for 240 secs by Fluo-4-AM dye based fluorometric method; type: functional, cell-based; conditions: read-out: EC50
[21] = molecular target: T3, fMet-Leu-Phe receptor (Homo sapiens) (UniProt P21462); test: Agonist activity at human FPR1 expressed in human HL60 cells assessed as induction of calcium mobilization measured every 5 secs for 240 secs by Fluo-4-AM dye based fluorometric method relative to fMLF; type: functional, cell-based
T3 sequence (whole entry): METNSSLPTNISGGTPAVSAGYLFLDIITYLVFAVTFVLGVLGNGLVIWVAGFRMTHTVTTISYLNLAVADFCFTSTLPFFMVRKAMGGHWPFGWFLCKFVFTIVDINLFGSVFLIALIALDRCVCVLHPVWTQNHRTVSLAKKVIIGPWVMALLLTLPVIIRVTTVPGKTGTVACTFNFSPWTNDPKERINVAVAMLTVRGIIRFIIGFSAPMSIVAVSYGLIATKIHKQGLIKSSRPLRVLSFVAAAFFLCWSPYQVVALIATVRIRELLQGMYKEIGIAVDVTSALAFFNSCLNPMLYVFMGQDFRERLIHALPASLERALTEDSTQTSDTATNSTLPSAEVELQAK

Microglia [22] = test: Proinflammatory activity in Sprague-Dawley rat primary microglia cells assessed as induction of IL-1beta level up to 10 uM after 24 hrs in presence of FPR2 antagonist WRW4 by ELISA; type: cell-based; summary of the method: as §2
fMet-Leu-Phe receptor [23] = molecular target: T4, fMet-Leu-Phe receptor (Homo sapiens, UniProt P21462); test: Agonist activity at human FPR1 expressed in human HL60 cells assessed as induction of calcium mobilization measured every 5 secs for 240 secs by Fluo-4-AM dye based fluorometric method; type: functional, cell-based; conditions: read-out: EC50
T4 sequence (P21462 whole entry): T3 sequence (whole entry)

Microglia [24] = test: Anti-inflammatory activity in Sprague-Dawley rat primary microglia cells assessed as inhibition of LPS-induced IL-1beta level up to 10 uM pretreated for 1 hr followed by LPS stimulation for 24 hrs by ELISA; type: functional, cell-based; summary of the method: as §1
Microglia [25] = test: Anti-inflammatory activity in Sprague-Dawley rat primary microglia cells assessed as inhibition of LPS-induced NO level up to 10 uM pretreated for 1 hr followed by LPS stimulation for 24 hrs in presence of FPR2 antagonist WRW4 by Griess reagent based assay; type: functional, cell-based; summary of the method: as §1
Microglia [26] = test: Proinflammatory activity in Sprague-Dawley rat primary microglia cells assessed as induction of NO level up to 10 uM after 24 hrs by Griess reagent based assay; type: cell-based; summary of the method: as §2
[27] = Metabolic stability in rat liver microsomes assessed as parent compound remaining at 10 uM preincubated for 10 mins followed by NADPH addition measured after 30 mins by liquid chromatographic method; type: ADME, microsome; conditions: 0.5 h
[28] = molecular target: T2, N-formyl peptide receptor 2 (Homo sapiens); test: Agonist activity at human FPR2 expressed in human HL60 cells assessed as induction of calcium mobilization measured every 5 secs for 240 secs by Fluo-4-AM dye based fluorometric method relative to WKYMVM; type: functional, cell-based
fMet-Leu-Phe receptor [29] = molecular target: T4, fMet-Leu-Phe receptor; test: Agonist activity at human FPR1 expressed in human HL60 cells assessed as induction of calcium mobilization; type: functional, cell-based

Q: What does the source list for N#Cc1ccc(C[C@H](NC(=O)Nc2ccc([N+](=O)[O-])cc2)C(=O)NCC2(c3ccccc3)CC2)cc1?
A: Microsomal intrinsic clearance (CLint) [1]: 5.78 µL/min/mg; inhibition (Microglia [2]): Active; Activity (Microglia [3]): Non-Toxic; inhibition (Microglia [4]): Active; Activity (Microglia [5]): Toxic; Activity (Microglia [6]): Active; inhibition (Microglia [7]): Active; EC50 [8]: 2500 nM; Activity (Microglia [9]): Non-Toxic; Activity (Microglia [10]): Non-Toxic; t1/2 [11]: 2 h; Activity (Microglia [12]): inactive; Activity (Microglia [13]): Non-Toxic; Efficacy [14]: 115%; inhibition (Microglia [15]): Active; Activity (Microglia [16]): Toxic; Activity (Microglia [17]): Non-Toxic; Activity (Microglia [18]): Non-Toxic; Ratio [19]: 5.06; EC50 [20]: 630 nM; Efficacy [21]: 75%; Activity (Microglia [22]): Non-Toxic; EC50 (fMet-Leu-Phe receptor [23]): 2800 nM; inhibition (Microglia [24]): Active; inhibition (Microglia [25]): Active; Activity (Microglia [26]): Non-Toxic; Stability [27]: 56%; Efficacy [28]: 100%

Q: For COc1ccc(NC(=O)N[C@@H](Cc2c[nH]c3ccccc23)C(=O)NCC2(c3ccc(OC)cn3)CCCCC2)cc1, which EC50 (fMet-Leu-Phe receptor [29]) is on record?
A: Its EC50 is 260 nM.

Q: And the Stability [27]?
A: Its Stability is 4%.
